The values that follow come from ChEMBL document CHEMBL5260840 (J Med Chem, 2019).

One test deals with A204. Nature of the test: Antiproliferative activity against human A204 cells assessed as inhibition of cell growth incubated for 7 days by CellTiterGlo assay. The format is functional, cell-based. To be noted: A204, 168 h.
The target of test [1] is T1, Protein cereblon/Bromodomain-containing protein 9 (Homo sapiens) (UniProt Q9H8M2+Q96SW2). Nature of the test: PROTAC activity at CRBN/BRD9 in human HeLa cells assessed as remaining BRD9 protein level at 1 uM incubated for 4 hrs by Western blot analysis relative to control. In kind it is cell-based. An outline of the steps:
(§1)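 Cells given 1 µM compound before harvest: HeLa 4 h, RI-1 2 h and 8 h. BRD9, BRD7 and β-actin detected by Western blot; band intensities quantified.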
Background: In western blotting, separated proteins are transferred to a membrane and probed.

Test [2] concerns the target T1, Protein cereblon/Bromodomain-containing protein 9 (Homo sapiens). Nature of the test: PROTAC activity at CRBN/BRD9 in human HeLa cells assessed as remaining BRD9 protein level at 1 uM incubated for 16 hrs by Western blot analysis relative to control. In kind it is cell-based. Summed up: (§2)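 HeLa cells given 1 µM compound for 16 h before harvest. BRD9, BRD7 and β-actin detected by Western blot; band intensities quantified.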

For test [3], the target named is T2, Protein cereblon/Bromodomain-containing protein 7 (Homo sapiens) (UniProt Q9NPI1+Q96SW2). Nature of the test: PROTAC activity at CRBN/BRD7 in human HeLa cells assessed as remaining BRD7 protein level at 1 uM incubated for 4 hrs by Western blot analysis relative to control. In kind it is cell-based. Summed up: as §1
The target in test [4] is T2, Protein cereblon/Bromodomain-containing protein 7 (Homo sapiens). Nature of the test: PROTAC activity at CRBN/BRD7 in human HeLa cells assessed as remaining BRD7 protein level at 1 uM incubated for 16 hrs by Western blot analysis relative to control. In kind it is cell-based. Summed up: as §2
Test [5] concerns the target T1, Protein cereblon/Bromodomain-containing protein 9 (Homo sapiens). Nature of the test: PROTAC activity at CRBN/BRD9 in human Ri-1 cells assessed as remaining BRD9 protein level at 1 uM incubated for 2 hrs by Western blot analysis relative to control. In kind it is cell-based. An outline of the steps:
as §1

The target of test [6] is T2, Protein cereblon/Bromodomain-containing protein 7 (Homo sapiens). Nature of the test: PROTAC activity at CRBN/BRD7 in human Ri-1 cells assessed as remaining BRD7 protein level at 1 uM incubated for 2 hrs by Western blot analysis relative to control. The format is cell-based. An outline of the steps:
as §1

Test [7] addresses T1, Protein cereblon/Bromodomain-containing protein 9 (Homo sapiens). Nature of the test: PROTAC activity at CRBN/BRD9 in human Ri-1 cells assessed as remaining BRD9 protein level at 1 uM incubated for 8 hrs by Western blot analysis relative to control. In kind it is cell-based. An outline of the steps: as §1
The target in test [8] is T2, Protein cereblon/Bromodomain-containing protein 7 (Homo sapiens). Nature of the test: PROTAC activity at CRBN/BRD7 in human Ri-1 cells assessed as remaining BRD7 protein level at 1 uM incubated for 8 hrs by Western blot analysis relative to control. The format is cell-based. Summed up: as §1
For test [9], the target named is Bromodomain-containing protein 4 (Homo sapiens) (UniProt O60885).
Test [10] addresses T3, von Hippel-Lindau disease tumor suppressor/Bromodomain-containing protein 9 (Homo sapiens) (UniProt Q9H8M2+P40337). Nature of the test: PROTAC activity at VHL/BRD9 in human HeLa cells assessed as remaining BRD9 protein level at 1 uM incubated for 16 hrs by Western blot analysis relative to control. The format is cell-based. Summed up:
(§3)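 HeLa cells treated with compound for the stated time before harvest; BRD9, BRD7 and β-actin detected by Western blot with β-actin loading control; band intensities quantified.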

Test [11] deals with T4, von Hippel-Lindau disease tumor suppressor/Bromodomain-containing protein 7 (Homo sapiens) (UniProt Q9NPI1+P40337). Nature of the test: PROTAC activity at VHL/BRD7 in human HeLa cells assessed as remaining BRD7 protein level at 1 uM incubated for 4 hrs by Western blot analysis relative to control. The format is cell-based.
Test [12] has as its target T4, von Hippel-Lindau disease tumor suppressor/Bromodomain-containing protein 7 (Homo sapiens). Nature of the test: PROTAC activity at VHL/BRD7 in human HeLa cells assessed as remaining BRD7 protein level at 1 uM incubated for 16 hrs by Western blot analysis relative to control. In kind it is cell-based.
Test [13] has as its target T3, von Hippel-Lindau disease tumor suppressor/Bromodomain-containing protein 9 (Homo sapiens). Nature of the test: PROTAC activity at VHL/BRD9 in human HeLa cells assessed as protein degradation at 1 uM incubated for 4 hrs by Western blot analysis relative to control. In kind it is cell-based. Summed up:
as §3

Test [14] has the same target. Nature of the test: PROTAC activity at VHL/BRD9 in human HeLa cells assessed as maximal protein degradation at 10 uM incubated for 4 hrs by Western blot analysis relative to control. In kind it is cell-based. An outline of the steps:
as §3

Test [15] has the same target. Nature of the test: PROTAC activity at VHL/BRD9 in human HeLa cells assessed as apparent half-life of BRD9 at 1 uM. The format is cell-based.
For test [16] the target is unchanged. Nature of the test: PROTAC activity at VHL/BRD9 in human HeLa cells assessed as BRD9 protein degradation at 1 uM incubated for 4 hrs by Western blot analysis relative to control. In kind it is cell-based. Summed up:
as §3

Test [17] shares this target. Nature of the test: PROTAC activity at VHL/BRD9 in human HeLa cells assessed as BRD9 protein degradation at 1 uM incubated for 8 hrs by Western blot analysis. In kind it is cell-based. An outline of the steps: as §3
For test [18] the target is unchanged. Nature of the test: PROTAC activity at VHL/BRD9 in human Ri-1 cells assessed as remaining BRD9 protein level at 1 uM incubated for 2 hrs by Western blot analysis relative to control. The format is cell-based. Summed up: (§4)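 Ri-1 cells exposed to compound for the stated time before harvest; BRD9, BRD7 and β-actin measured by Western blot, band intensities quantified and set against DMSO-treated control.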

Test [19] has as its target T4, von Hippel-Lindau disease tumor suppressor/Bromodomain-containing protein 7 (Homo sapiens). Nature of the test: PROTAC activity at VHL/BRD7 in human Ri-1 cells assessed as remaining BRD7 protein level at 1 uM incubated for 2 hrs by Western blot analysis relative to control. The format is cell-based.
In test [20] the target is T3, von Hippel-Lindau disease tumor suppressor/Bromodomain-containing protein 9 (Homo sapiens). Nature of the test: PROTAC activity at VHL/BRD9 in human Ri-1 cells assessed as remaining BRD9 protein level at 1 uM incubated for 8 hrs by Western blot analysis relative to control. The format is cell-based. Summed up:
as §4

The target in test [21] is T4, von Hippel-Lindau disease tumor suppressor/Bromodomain-containing protein 7 (Homo sapiens). Nature of the test: PROTAC activity at VHL/BRD7 in human Ri-1 cells assessed as remaining BRD7 protein level at 1 uM incubated for 8 hrs by Western blot analysis relative to control. In kind it is cell-based.
Test [22] concerns the target T5, Von Hippel-Lindau disease tumor suppressor/Elongin B/Elongin C (Homo sapiens) (UniProt P40337+Q15370+Q15369). Nature of the test: Co-operative binding affinity to 6His-tagged human VHL/ElonginC/ElonginB expressed in Escherichia coli BL21 (DE3) cells assessed as total gibb's free energy change in the presence of BRD9-BD as complex with compound by ITC analysis.
Test [23] deals with T5, Von Hippel-Lindau disease tumor suppressor/Elongin B/Elongin C (Homo sapiens). Nature of the test: Co-operative binding affinity to 6His-tagged human VHL/ElonginC/ElonginB expressed in Escherichia coli BL21 (DE3) cells assessed as maximal intensity in the presence of BRD9-BD as complex with compound incubated for 1 hrs by AlphaLISA proximity assay. A general note: Alpha assays give light when donor and acceptor beads are brought close together.

In general, pIC50 refers to the IC50 on a negative log10 scale, so that one unit is a factor of ten. Usually Emax stands for the size of the effect at its maximum, as opposed to the concentration needed.

Structures are written as SMILES. pIC50: −log10 of the molar value. Active and inactive are the calls of the source. No cut-off for these calls is given here.

T1 sequence (Q96SW2 whole entry, looked up): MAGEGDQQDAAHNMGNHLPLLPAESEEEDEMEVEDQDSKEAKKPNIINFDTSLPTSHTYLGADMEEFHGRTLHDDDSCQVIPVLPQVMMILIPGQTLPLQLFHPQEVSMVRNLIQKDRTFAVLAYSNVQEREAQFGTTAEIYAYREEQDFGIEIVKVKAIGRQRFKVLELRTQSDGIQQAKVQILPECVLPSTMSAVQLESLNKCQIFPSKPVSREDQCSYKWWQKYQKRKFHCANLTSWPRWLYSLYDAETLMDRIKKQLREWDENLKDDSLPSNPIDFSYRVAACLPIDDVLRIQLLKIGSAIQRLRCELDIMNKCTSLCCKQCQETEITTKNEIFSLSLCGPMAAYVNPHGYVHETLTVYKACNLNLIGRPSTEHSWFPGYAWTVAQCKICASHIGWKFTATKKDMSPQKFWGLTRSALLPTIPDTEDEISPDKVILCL
T1 sequence (Q9H8M2 whole entry, looked up): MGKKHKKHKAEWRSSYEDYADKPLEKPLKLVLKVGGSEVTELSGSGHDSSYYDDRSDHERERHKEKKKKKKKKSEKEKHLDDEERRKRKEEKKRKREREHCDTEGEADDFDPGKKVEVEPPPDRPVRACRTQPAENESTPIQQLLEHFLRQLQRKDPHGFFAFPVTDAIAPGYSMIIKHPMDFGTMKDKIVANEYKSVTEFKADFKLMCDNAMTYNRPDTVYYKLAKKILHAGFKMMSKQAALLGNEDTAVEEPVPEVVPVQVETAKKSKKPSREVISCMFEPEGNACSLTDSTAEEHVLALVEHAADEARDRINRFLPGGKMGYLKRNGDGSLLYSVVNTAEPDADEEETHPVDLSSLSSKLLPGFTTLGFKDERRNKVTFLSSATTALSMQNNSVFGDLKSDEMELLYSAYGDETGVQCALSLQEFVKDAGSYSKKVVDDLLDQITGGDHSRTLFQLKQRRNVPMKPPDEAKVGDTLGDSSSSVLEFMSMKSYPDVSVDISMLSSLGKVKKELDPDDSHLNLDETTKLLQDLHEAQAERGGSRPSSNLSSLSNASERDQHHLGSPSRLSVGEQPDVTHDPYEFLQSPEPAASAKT
T2 sequence (Q96SW2 whole entry, looked up): as the sequence (Q96SW2 whole entry, looked up) above
T2 sequence (Q9NPI1 whole entry, looked up): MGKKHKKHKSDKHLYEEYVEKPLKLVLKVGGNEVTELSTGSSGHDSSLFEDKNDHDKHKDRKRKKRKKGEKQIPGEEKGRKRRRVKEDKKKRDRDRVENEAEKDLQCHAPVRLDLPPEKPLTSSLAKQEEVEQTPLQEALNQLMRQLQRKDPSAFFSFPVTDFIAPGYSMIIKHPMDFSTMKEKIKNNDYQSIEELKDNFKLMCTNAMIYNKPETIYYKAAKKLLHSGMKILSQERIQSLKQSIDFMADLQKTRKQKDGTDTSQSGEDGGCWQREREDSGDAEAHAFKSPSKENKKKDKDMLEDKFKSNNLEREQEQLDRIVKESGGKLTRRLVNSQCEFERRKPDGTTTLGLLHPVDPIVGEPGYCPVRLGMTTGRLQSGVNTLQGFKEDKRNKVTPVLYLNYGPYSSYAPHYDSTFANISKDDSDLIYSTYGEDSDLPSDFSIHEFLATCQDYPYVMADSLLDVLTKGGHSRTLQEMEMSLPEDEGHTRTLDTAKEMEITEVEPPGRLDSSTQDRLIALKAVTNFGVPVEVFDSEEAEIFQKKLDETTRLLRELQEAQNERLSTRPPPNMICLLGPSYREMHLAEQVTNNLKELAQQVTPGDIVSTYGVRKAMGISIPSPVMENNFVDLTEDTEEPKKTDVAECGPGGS
T4 sequence (P40337 whole entry, looked up): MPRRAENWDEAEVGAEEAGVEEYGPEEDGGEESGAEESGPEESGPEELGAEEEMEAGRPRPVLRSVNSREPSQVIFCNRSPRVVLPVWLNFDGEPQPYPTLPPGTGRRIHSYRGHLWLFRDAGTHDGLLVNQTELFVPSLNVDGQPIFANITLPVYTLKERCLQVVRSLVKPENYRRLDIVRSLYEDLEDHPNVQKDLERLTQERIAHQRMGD
T4 sequence (Q9NPI1 whole entry, looked up): as the sequence (Q9NPI1 whole entry, looked up) above
T3 sequence (P40337 whole entry, looked up): as the sequence (P40337 whole entry, looked up) above
T3 sequence (Q9H8M2 whole entry, looked up): as the sequence (Q9H8M2 whole entry, looked up) above
T5 sequence (P40337 whole entry, looked up): as the sequence (P40337 whole entry, looked up) above
T5 sequence (Q15369 whole entry, looked up): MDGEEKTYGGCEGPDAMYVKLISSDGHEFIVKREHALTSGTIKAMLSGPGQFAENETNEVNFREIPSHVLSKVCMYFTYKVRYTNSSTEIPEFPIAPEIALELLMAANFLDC
T5 sequence (Q15370 whole entry, looked up): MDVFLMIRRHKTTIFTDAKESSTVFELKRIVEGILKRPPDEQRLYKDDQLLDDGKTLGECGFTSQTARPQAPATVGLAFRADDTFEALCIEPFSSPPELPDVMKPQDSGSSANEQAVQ

For `COc1cc(-c2cn(C)c(=O)c3cnccc23)cc(OC)c1CN1CCN(CCOCCOCC(=O)NCCNc2cccc3c2C(=O)N(C2CCC(=O)NC2=O)C3=O)CC1` (centres undefined), the pIC50 in the test with A204 was 6.52. The Activity in test [1] worked out at 6%; in test [2], 7%; in test [3] it was 81%; in test [4], 97%; in test [5], 5%; in test [6], 158%. Also, the Activity came out at 2% in test [7] and 225% in [8].
Regarding `Cc1ncsc1-c1ccc(CNC(=O)[C@@H]2C[C@@H](O)CN2C(=O)[C@@H](NC(=O)COCCOCCOCCNC(=O)C[C@@H]2N=C(c3ccc(Cl)cc3)c3c(sc(C)c3C)-n3c(C)nnc32)C(C)(C)C)cc1`, in test [9], the deltaG was -22.2 kcal/mol.
Turning to `COc1cc(-c2cn(C)c(=O)c3cnccc23)cc(OC)c1CN1CCN(CCOCCOCCOc2cc(-c3scnc3C)ccc2CNC(=O)[C@@H]2C[C@@H](O)CN2C(=O)[C@@H](NC(=O)C2(F)CC2)C(C)(C)C)CC1`, the Activity is 36% in [10]; 7% in test [11]; 90% in test [12]; 60% in [13]; greater than 50% in test [16]; 68% in test [18]. Moreover, the Activity was 127% in test [19], 100% in test [20], 145% in [21] and 1.56 10^6No_unit in [23]. Further, in test [14], the Emax turned out to be 80%. Moreover, the T1/2 in test [15] came to 3.47 h. Also, the outcome in test [17] was Active. In test [22], the deltaG is -20.7 kcal/mol.
